IC50 data for 22 compounds are collected here from ChEMBL document CHEMBL2346551, “A new series of N2-substituted-5-(p-toluenesulfonylamino)phthalimide analogues as α-glucosidase inhibitors” (Bioorg Med Chem Lett, 2013).

The structures appear in SMILES notation.

Assay [1] in a line: Inhibition of rat alpha-amylase using amylose as substrate by colorimetric analysis.
Assay [2] addresses Lactase/phlorizin hydrolase (Rattus norvegicus, UniProt Q02401). The assay can be described thus: Inhibition of rat intestinal lactase using lactose as substrate by colorimetric analysis.
Assay [3] can be described thus: Inhibition of Saccharomyces cerevisiae alpha-glucosidase using 4-nitrophenyl alpha D-glucopyranoside as substrate assessed as release of 4-nitrophenol incubated for 5 mins prior to substrate addition measured after 10 mins. The method in brief:
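Yeast α-glucosidase assayed at 37 °C with 4-nitrophenyl α-D-glucopyranoside as substrate in 10 mM sodium phosphate buffer, pH 7.28. […] Absorbance rise at 400 nm compared with a DMSO control; IC50 read graphically from percent activity versus log concentration.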

The target in assay [4] is Maltase-glucoamylase, intestinal (Rattus norvegicus). The assay can be described thus: Inhibition of rat intestinal maltase using maltose as substrate by colorimetric analysis.

Chain of Lactase/phlorizin hydrolase (Q02401 868-1928 limits assumed): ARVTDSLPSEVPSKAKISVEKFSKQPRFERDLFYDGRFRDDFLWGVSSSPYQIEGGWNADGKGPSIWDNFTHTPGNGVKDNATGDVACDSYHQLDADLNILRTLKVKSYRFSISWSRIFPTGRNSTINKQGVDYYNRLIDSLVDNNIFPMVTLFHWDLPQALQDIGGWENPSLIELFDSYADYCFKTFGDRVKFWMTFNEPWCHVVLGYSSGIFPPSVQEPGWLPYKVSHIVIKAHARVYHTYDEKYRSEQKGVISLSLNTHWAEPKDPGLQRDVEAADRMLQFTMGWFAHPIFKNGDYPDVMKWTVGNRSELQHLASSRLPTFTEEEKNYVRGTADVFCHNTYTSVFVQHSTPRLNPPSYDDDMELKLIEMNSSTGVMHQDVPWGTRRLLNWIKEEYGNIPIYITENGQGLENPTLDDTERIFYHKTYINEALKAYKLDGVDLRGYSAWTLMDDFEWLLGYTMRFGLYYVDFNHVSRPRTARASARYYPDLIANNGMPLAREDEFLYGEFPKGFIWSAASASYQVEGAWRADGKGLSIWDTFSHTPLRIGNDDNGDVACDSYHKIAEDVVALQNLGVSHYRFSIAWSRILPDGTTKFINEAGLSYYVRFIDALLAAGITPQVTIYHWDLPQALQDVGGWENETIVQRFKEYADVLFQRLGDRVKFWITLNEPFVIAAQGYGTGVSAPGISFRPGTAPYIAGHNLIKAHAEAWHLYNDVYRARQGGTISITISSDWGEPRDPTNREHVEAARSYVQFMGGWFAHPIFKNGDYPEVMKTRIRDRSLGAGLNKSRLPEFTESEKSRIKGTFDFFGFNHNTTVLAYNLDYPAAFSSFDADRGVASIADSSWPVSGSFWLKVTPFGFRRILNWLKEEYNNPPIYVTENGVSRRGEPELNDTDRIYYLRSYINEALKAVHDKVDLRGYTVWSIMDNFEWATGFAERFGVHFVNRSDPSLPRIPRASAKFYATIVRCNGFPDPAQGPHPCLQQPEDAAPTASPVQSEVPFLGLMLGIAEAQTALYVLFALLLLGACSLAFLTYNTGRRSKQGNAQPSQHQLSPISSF

One may read the IC50 as the concentration needed to halve the response being measured. As for `Cc1ccc(S(=O)(=O)Nc2ccc3c(c2)C(=O)N(CCBr)C3=O)cc1`, the IC50 was greater than 200 µM in assay [1], greater than 200 µM in assay [2], 94.2 µM in assay [3] and greater than 200 µM in assay [4].
Consider `Cc1ccc(S(=O)(=O)Nc2ccc3c(c2)C(=O)N(CCCBr)C3=O)cc1`, for which the IC50 in assay [1] is greater than 200 µM; in assay [2], greater than 200 µM; in assay [3], 88.4 µM.
With `Cc1ccc(S(=O)(=O)Nc2ccc3c(c2)C(=O)N(CCCCBr)C3=O)cc1`, the IC50 in assay [1] is greater than 200 µM; in assay [2] it was greater than 200 µM; in assay [3], 69.7 µM; in assay [4] it was greater than 200 µM.
On to `Cc1ccc(S(=O)(=O)Nc2ccc3c(c2)C(=O)N(Cc2ccccc2)C3=O)cc1`, for which the IC50 in assay [1] is greater than 200 µM; in assay [2], greater than 200 µM; in assay [3] it was 54.2 µM; in assay [4], greater than 200 µM.
Take `Cc1ccc(S(=O)(=O)Nc2ccc3c(c2)C(=O)N(Cc2ccc(F)cc2)C3=O)cc1`: the IC50 in assay [1] is greater than 200 µM; in assay [2], 172 µM; in assay [3] it was 42.7 µM.
For `Cc1ccc(S(=O)(=O)Nc2ccc3c(c2)C(=O)N(Cc2ccccc2F)C3=O)cc1`, the IC50 in assay [1] is greater than 200 µM; in assay [2], 180 µM; in assay [3], 40.8 µM; in assay [4], 195 µM.
The like results for `Cc1ccc(S(=O)(=O)Nc2ccc3c(c2)C(=O)N(Cc2ccc(Cl)cc2)C3=O)cc1` were, in that order, greater than 200 µM, 155 µM, 32.6 µM and 188 µM.
The like results for `Cc1ccc(S(=O)(=O)Nc2ccc3c(c2)C(=O)N(Cc2ccc(Cl)c(Cl)c2)C3=O)cc1` were, in that order, greater than 200 µM, 101 µM, 28.7 µM and 122 µM.
With `Cc1ccc(S(=O)(=O)Nc2ccc3c(c2)C(=O)N(CCNc2ccccc2)C3=O)cc1`, the IC50 in assay [1] is greater than 200 µM; in assay [2], 177 µM; in assay [3] it was 58.5 µM; in assay [4], 99.6 µM.
Consider `Cc1ccc(S(=O)(=O)Nc2ccc3c(c2)C(=O)N(Cc2ccc(C#N)cc2)C3=O)cc1`, for which the results for the IC50 in assay [1], in assay [2] and in assay [3] were greater than 200 µM, 199 µM and 66.5 µM, respectively.
For the compound `Cc1ccc(S(=O)(=O)Nc2ccc3c(c2)C(=O)N(Cc2ccc(C(N)=O)cc2)C3=O)cc1`, the IC50 in assay [1] is greater than 200 µM; in assay [2] it was 84.1 µM; in assay [3] it was 60.3 µM.
For `Cc1ccc(S(=O)(=O)Nc2ccc3c(c2)C(=O)N(Cc2ccc(O)c(O)c2)C3=O)cc1`, the values for the concentration for half-maximal inhibition (IC50) in assay [1], in assay [2] and in assay [3] were greater than 200 µM, 164 µM and 72.6 µM, respectively.
For the compound `Cc1ccc(S(=O)(=O)Nc2ccc3c(c2)C(=O)N(N2CCOCC2)C3=O)cc1`, the concentration for half-maximal inhibition (IC50) in assay [1] is greater than 200 µM; in assay [2], greater than 200 µM; in assay [3], 52.1 µM.
As for `Cc1ccc(S(=O)(=O)Nc2ccc3c(c2)C(=O)N(CCNc2ccc(O)c(O)c2)C3=O)cc1`, the IC50 in assay [1] was greater than 200 µM; in assay [2] it was 66.6 µM; in assay [3] it was 44.5 µM; in assay [4] it was 28.8 µM.
The like results for `Cc1ccc(S(=O)(=O)Nc2ccc3c(c2)C(=O)N(CCOc2cccc(O)c2)C3=O)cc1` were, in that order, greater than 200 µM, 111 µM, 28.7 µM and 55.6 µM.
Consider `Cc1ccc(S(=O)(=O)Nc2ccc3c(c2)C(=O)N(CCOc2ccc(O)cc2)C3=O)cc1`, for which the half-maximal inhibitory concentration (IC50) was greater than 200 µM in assay [1], 100 µM in assay [2], 25.5 µM in assay [3] and 47.7 µM in assay [4].
Regarding `Cc1ccc(S(=O)(=O)Nc2ccc3c(c2)C(=O)N(CCOc2ccccc2)C3=O)cc1`, the results for the half-maximal inhibitory concentration (IC50) in assay [1], in assay [2] and in assay [3] were greater than 200 µM, 170 µM and 47.3 µM, respectively.
As for `O=C1c2ccccc2C(=O)N1CCNc1ccccc1`, the IC50 in assay [1] was greater than 200 µM; in assay [2] it was greater than 200 µM; in assay [3] it was greater than 200 µM; in assay [4] it was 184 µM.
Consider `O=C1c2ccc([N+](=O)[O-])cc2C(=O)N1CCNc1ccccc1`, for which the IC50 in assay [1] was greater than 200 µM; in assay [2], greater than 200 µM; in assay [3] it was 68.9 µM; in assay [4] it was 111 µM.
In the case of `Nc1ccc2c(c1)C(=O)N(CCNc1ccccc1)C2=O`, the IC50 in assay [1] is greater than 200 µM; in assay [2] it was greater than 200 µM; in assay [3], 138 µM; in assay [4], 144 µM.
For the compound `Cc1ccc(S(=O)(=O)Nc2ccc3c(c2)C(=O)N(C)C3=O)cc1`, the IC50 in assay [1], in assay [2], in assay [3] and in assay [4] was greater than 200 µM each time.
Take `C[C@H]1O[C@H](O[C@H]2[C@H](O)[C@@H](O)[C@@H](O[C@H]3[C@H](O)[C@@H](O)C(O)O[C@@H]3CO)O[C@@H]2CO)[C@H](O)[C@@H](O)[C@@H]1N[C@H]1C=C(CO)[C@@H](O)[C@H](O)[C@H]1O` (stereo not given in full) [ACARBOSE]: the IC50 in assay [1] was 8.65 µM; in assay [2] it was 167 µM; in assay [3] it was 235 µM.
